According to ChEMBL document CHEMBL1149086, “Antimalarial and antitumor evaluation of novel C-10 non-acetal dimers of 10beta-(2-hydroxyethyl)deoxoartemisinin” (J Med Chem, 2004):

Columns and labels:
CCRF-CEM [1] = assay: Concentration required to achieve total growth inhibition against leukemia CCRF-CEM cell line; type: functional; settings: Homo sapiens
COLO 205 [2] = assay: inhibition against colon COLO 205 cancer cell line; type: functional; settings: Homo sapiens
CCRF-CEM [3] = assay: inhibition against leukemia CCRF-CEM cell line; type: functional; settings: Homo sapiens
COLO 205 [4] = assay: Concentration of the drug required to achieve 50% cytotoxicity against colon COLO 205 cancer cell line; type: functional; settings: Homo sapiens, read-out: LC50 (the source's name)
COLO 205 [5] = assay: Concentration required to achieve total growth inhibition against colon COLO 205 cancer cell line; type: functional; settings: Homo sapiens
HCT-15 [6] = assay: Concentration required to achieve total growth inhibition against colon HCT-15 cancer cell line; type: functional; settings: Homo sapiens
HCT-15 [7] = assay: Concentration of the drug required to achieve 50% cytotoxicity against colon HCT-15 cancer cell line; type: functional; settings: Homo sapiens, read-out: LC50 (the source's name)
HCT-116 [8] = assay: Concentration required to achieve total growth inhibition against colon HCT116 cancer cell line; type: functional; settings: Homo sapiens
HCT-15 [9] = assay: inhibition against colon HCT-15 cancer cell line; type: functional; settings: Homo sapiens
HL-60 [10] = assay: inhibition against leukemia HL-60(TB) cell line; type: functional; settings: Homo sapiens
HL-60 [11] = assay: Concentration of the drug required to achieve 50% cytotoxicity against leukemia HL-60(TB) cell line; type: functional; settings: Homo sapiens, read-out: LC50 (the source's name)
HL-60 [12] = assay: Concentration required to achieve total growth inhibition against leukemia HL-60(TB) cell line; type: functional; settings: Homo sapiens
HCT-116 [13] = assay: Concentration of the drug required to achieve 50% cytotoxicity against colon HCT116 cancer cell line; type: functional; settings: Homo sapiens, read-out: LC50 (the source's name)
HCC 2998 [14] = assay: Concentration required to achieve total growth inhibition against colon HCC2998 cancer cell line; type: functional; settings: Homo sapiens
HCC 2998 [15] = assay: inhibition against colon HCC2998 cancer cell line; type: functional; settings: Homo sapiens
HCC 2998 [16] = assay: Concentration of the drug required to achieve 50% cytotoxicity against colon HCC2998 cancer cell line; type: functional; settings: Homo sapiens, read-out: LC50 (the source's name)
HT-29 [17] = assay: Concentration of the drug required to achieve 50% cytotoxicity against colon HT-29 cancer cell line; type: functional; settings: Homo sapiens, read-out: LC50 (the source's name)
HT-29 [18] = assay: inhibition against colon HT-29 cancer cell line; type: functional; settings: Homo sapiens
HT-29 [19] = assay: Concentration required to achieve total growth inhibition against colon HT-29 cancer cell line; type: functional; settings: Homo sapiens
K562 [20] = assay: Concentration of the drug required to achieve 50% cytotoxicity against leukemia K-562 cell line; type: functional; settings: Homo sapiens, read-out: LC50 (the source's name)
Jurkat [21] = assay: Tested for apoptosis in jurkat cells at a concentration of 0 uM of the compound; type: functional, Homo sapiens
Procedure, shortened: (§1)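 Jurkat cells (1 × 10⁶ cells mL⁻¹; >98% viable, <2% background apoptosis) incubated 24 h at 37 °C with compound (0–100 μM range, in DMSO). Nuclei stained with propidium iodide (50 μM) in HBSS with 0.1% Triton-X for 10 min at 37 °C. Apoptotic nuclei measured by flow cytometry. Mean ± SD of triplicate incubations in one experiment; Kruskal–Wallis test against DMSO control.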

Jurkat [22] = assay: Tested for apoptosis in jurkat cells at a concentration of 0.1 uM of the compound; type: functional, Homo sapiens; procedure, shortened: as §1
Jurkat [23] = assay: Tested for apoptosis in jurkat cells at a concentration of 0.3 uM of the compound; type: functional, Homo sapiens
Procedure, shortened: (§2)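 Jurkat cells (>98% viable, <2% background apoptosis) at 1 × 10⁶ cells/mL were exposed to 0–100 μM drug (DMSO) for 24 h at 37 °C in 5% CO₂. Nuclei were stained with 50 μM propidium iodide and 0.1% Triton-X in HBSS for 10 min at 37 °C, then scored as apoptotic by flow cytometry. Triplicate incubations in one experiment, mean ± SD; Kruskal–Wallis test versus DMSO control.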

Jurkat [24] = assay: Tested for apoptosis in jurkat cells at a concentration of 1 uM of the compound; type: functional, Homo sapiens; procedure, shortened: as §2
Jurkat [25] = assay: Tested for apoptosis in jurkat cells at a concentration of 10 uM of the compound; type: functional, Homo sapiens; procedure, shortened: as §2
Jurkat [26] = assay: Tested for apoptosis in jurkat cells at a concentration of 100 uM of the compound; type: functional, Homo sapiens; procedure, shortened: as §2
Jurkat [27] = assay: Tested for apoptosis in jurkat cells at a concentration of 3 uM of the compound; type: functional, Homo sapiens; procedure, shortened: as §2
Jurkat [28] = assay: Tested for apoptosis in jurkat cells at a concentration of 30 uM of the compound; type: functional, Homo sapiens; procedure, shortened: as §2
Jurkat [29] = assay: Inhibitory concentration against jurkat cells; type: functional, cell-based; settings: Homo sapiens
Procedure, shortened: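 HL60 (2.5 × 10⁴/well) or Jurkat (1 × 10⁵/well) in RPMI-1640 with 10% FBS and 1% L-glutamine, 5% CO2, 37 °C. Exposed to 10⁻¹⁰–10⁻⁴ M for 72 h, final DMSO below 0.5% v/v. [3H]-thymidine (0.5 μCi) added for the final 24 h. Incorporation counted by β-scintillation.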

KM12 [30] = assay: Concentration required to achieve total growth inhibition against colon KM12 cancer cell line; type: functional; settings: Homo sapiens
K562 [31] = assay: Concentration required to achieve total growth inhibition against leukemia K-562 cell line; type: functional; settings: Homo sapiens
KM12 [32] = assay: inhibition against colon KM12 cancer cell line; type: functional; settings: Homo sapiens
KM12 [33] = assay: Concentration of the drug required to achieve 50% cytotoxicity against colon KM12 cancer cell line; type: functional; settings: Homo sapiens, read-out: LC50 (the source's name)
MOLT-4 = assay: inhibition against leukemia MOLT-4 cell line; type: functional; settings: Homo sapiens
LOX IMVI [34] = assay: inhibition against melanoma LOX IMVI cell line; type: functional; settings: Homo sapiens
LOX IMVI [35] = assay: Concentration of the drug required to achieve 50% cytotoxicity against melanoma LOX IMVI cell line; type: cell-based; settings: human

C[C@H]1[C@@H](CCOP(=O)(OCC[C@H]2O[C@@H]3OC4(C)CC[C@H]5[C@H](C)CC[C@@H]([C@H]2C)[C@@]35OO4)Oc2ccccc2)O[C@@H]2OC3(C)CC[C@H]4[C@H](C)CC[C@@H]1[C@@]24OO3 (single isomer, unassigned) showed a TGI (CCRF-CEM [1]) of 56 µM, a GI50 (COLO 205 [2]) of under 0.01 µM and a GI50 (CCRF-CEM [3]) of 0.0259 µM. The CC50 (COLO 205 [4]) was over 100 µM, the TGI (COLO 205 [5]) was 0.17 µM and the TGI (HCT-15 [6]) was over 100 µM. It also gave a CC50 (HCT-15 [7]) of over 100 µM, a TGI (HCT-116 [8]) of over 100 µM and a GI50 (HCT-15 [9]) of under 0.01 µM. For the same compound, the GI50 (HL-60 [10]) was 0.0115 µM, the CC50 (HL-60 [11]) was over 100 µM and the TGI (HL-60 [12]) was 2.23 µM. For the same compound, the CC50 (HCT-116 [13]) was over 100 µM, the TGI (HCC 2998 [14]) was 2.85 µM and the GI50 (HCC 2998 [15]) was 0.0648 µM. The CC50 (HCC 2998 [16]) was over 100 µM, the CC50 (HT-29 [17]) was over 100 µM and the GI50 (HT-29 [18]) was under 0.01 µM. It also gave a TGI (HT-29 [19]) of 23.2 µM, a CC50 (K562 [20]) of over 100 µM and an Activity (Jurkat [21]) of 7.5%. It also gave an Activity (Jurkat [22]) of 8.7%, an Activity (Jurkat [23]) of 7.3% and an Activity (Jurkat [24]) of 8.9%. It also gave an Activity (Jurkat [25]) of 11.2%, an Activity (Jurkat [26]) of 20.1% and an Activity (Jurkat [27]) of 8.7%. The Activity (Jurkat [28]) was 17.3%, the IC50 (Jurkat [29]) was 13.2 µM and the TGI (KM12 [30]) was 17.9 µM. For the same compound, the TGI (K562 [31]) was 100 µM, the GI50 (KM12 [32]) was under 0.01 µM and the CC50 (KM12 [33]) was over 100 µM. It also gave a GI50 (MOLT-4) of under 0.01 µM, a GI50 (LOX IMVI [34]) of 0.0191 µM and an LC50 (LOX IMVI [35]) of over 100 µM.
